Blank lines part the entries; values can stand above or below the compound they belong to. Calls of active or inactive are those of the source. The rule behind the calls is not given here.
Experiments:
[1] = molecular target: T1, Hepatocyte growth factor receptor (Homo sapiens, UniProt P08581); test: Inhibition of c-Met in gefitinib-resistant human HCC827 cells assessed as inhibition of p44/42 phosphorylation at 0.5 uM after 2 hrs by Western blotting analysis; format: cell-based
How it was run: (§1)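 Cells grown to exponential phase, treated with compound 2 h at 37°C, lysed in 1× SDS sample buffer, resolved on 10% SDS-PAGE and transferred to nitrocellulose for immunoblotting.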

[2] = molecular target: T1, Hepatocyte growth factor receptor; test: Inhibition of c-Met in gefitinib-resistant human HCC827 cells assessed as inhibition of AKT phosphorylation at 0.5 uM after 2 hrs by Western blotting analysis; format: cell-based; how it was run: as §1
[3] = molecular target: T1, Hepatocyte growth factor receptor; test: Inhibition of c-Met phosphorylation in gefitinib-resistant human HCC827 cells at 0.5 uM after 2 hrs by Western blotting analysis; format: cell-based; how it was run: as §1
MDA-MB-231 = test: Antiproliferative activity against human MDA-MB-231 cells after 72 hrs; settings: MDA-MB-231, 72 h
[4] = Antiproliferative activity against human EBC1 cells after 72 hrs; settings: EBC-1, 72 h
MKN-45 = test: Antiproliferative activity against human MKN45 cells after 72 hrs; settings: MKN-45, 72 h
SK-MEL-28 = test: Antiproliferative activity against human SK-MEL-28 cells after 72 hrs; settings: SK-MEL-28, 72 h
HCT-116 = test: Antiproliferative activity against human HCT116 cells after 72 hrs; settings: HCT-116, 72 h
MCF7 = test: Antiproliferative activity against human MCF7 cells after 72 hrs; settings: MCF7, 72 h
NCI-H661 = test: Antiproliferative activity against human NCI-H661 cells after 72 hrs; settings: NCI-H661, 72 h
SNU-5 = test: Antiproliferative activity against human SNU5 cells after 72 hrs; settings: SNU-5, 72 h
NIH3T3 = test: Antitumor activity against mouse NIH/3T3 cells expressing TPR/Met allografted in mouse assessed as tumor growth inhibition at 50 mg/kg, po qd administered for 2 weeks measured twice per week relative to vehicle-treated control; format: functional; settings: NIH3T3, 336 h, read-out: TGI
How it was run: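 Tumor fragments (1 mm³) implanted s.c. in right flank of nude mice by trocar. Randomized at 100–150 mm³ tumor volume. Dosed orally 7 days/week for 2 weeks; vehicle controls. Calipers twice weekly; TV = length×width²/2. Inhibition = 100%×{1−[(T day14−T day0)/(C day14−C day0)]}. n = 6/group, Student's t-test.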

SK-OV-3 = test: Antiproliferative activity against human SKOV3 cells after 72 hrs; settings: SK-OV-3, 72 h
NCI-H441 = test: Antiproliferative activity against human NCI-H441 cells after 72 hrs; settings: NCI-H441, 72 h
[5] = molecular target: T1, Hepatocyte growth factor receptor; test: Inhibition of c-Met (unknown origin) using poly (Glu, Tyr) 4:1 as substrate after 60 mins by ELISA
[6] = molecular target: T1, Hepatocyte growth factor receptor; test: Inhibition of c-Met (unknown origin) using poly (Glu, Tyr) 4:1 as substrate at 10 uM after 60 mins by ELISA
How it was run: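 ELISA on wells precoated with 20 µg/mL poly(Glu,Tyr)4:1. Purified kinase with 10 µmol/L ATP in 50 mM HEPES pH 7.4, 50 mM MgCl₂, 0.5 mM MnCl₂, 0.2 mM Na₃VO₄, 1 mM DTT; 1% DMSO vehicle. 60 min at 37°C. Phosphotyrosine detected with PY99 antibody, then HRP anti-mouse IgG and o-phenylenediamine/H₂O₂, A490. Inhibition = [1−(A490/A490 control)]×100%; IC50 from curves.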

T1 sequence (P08581 whole entry): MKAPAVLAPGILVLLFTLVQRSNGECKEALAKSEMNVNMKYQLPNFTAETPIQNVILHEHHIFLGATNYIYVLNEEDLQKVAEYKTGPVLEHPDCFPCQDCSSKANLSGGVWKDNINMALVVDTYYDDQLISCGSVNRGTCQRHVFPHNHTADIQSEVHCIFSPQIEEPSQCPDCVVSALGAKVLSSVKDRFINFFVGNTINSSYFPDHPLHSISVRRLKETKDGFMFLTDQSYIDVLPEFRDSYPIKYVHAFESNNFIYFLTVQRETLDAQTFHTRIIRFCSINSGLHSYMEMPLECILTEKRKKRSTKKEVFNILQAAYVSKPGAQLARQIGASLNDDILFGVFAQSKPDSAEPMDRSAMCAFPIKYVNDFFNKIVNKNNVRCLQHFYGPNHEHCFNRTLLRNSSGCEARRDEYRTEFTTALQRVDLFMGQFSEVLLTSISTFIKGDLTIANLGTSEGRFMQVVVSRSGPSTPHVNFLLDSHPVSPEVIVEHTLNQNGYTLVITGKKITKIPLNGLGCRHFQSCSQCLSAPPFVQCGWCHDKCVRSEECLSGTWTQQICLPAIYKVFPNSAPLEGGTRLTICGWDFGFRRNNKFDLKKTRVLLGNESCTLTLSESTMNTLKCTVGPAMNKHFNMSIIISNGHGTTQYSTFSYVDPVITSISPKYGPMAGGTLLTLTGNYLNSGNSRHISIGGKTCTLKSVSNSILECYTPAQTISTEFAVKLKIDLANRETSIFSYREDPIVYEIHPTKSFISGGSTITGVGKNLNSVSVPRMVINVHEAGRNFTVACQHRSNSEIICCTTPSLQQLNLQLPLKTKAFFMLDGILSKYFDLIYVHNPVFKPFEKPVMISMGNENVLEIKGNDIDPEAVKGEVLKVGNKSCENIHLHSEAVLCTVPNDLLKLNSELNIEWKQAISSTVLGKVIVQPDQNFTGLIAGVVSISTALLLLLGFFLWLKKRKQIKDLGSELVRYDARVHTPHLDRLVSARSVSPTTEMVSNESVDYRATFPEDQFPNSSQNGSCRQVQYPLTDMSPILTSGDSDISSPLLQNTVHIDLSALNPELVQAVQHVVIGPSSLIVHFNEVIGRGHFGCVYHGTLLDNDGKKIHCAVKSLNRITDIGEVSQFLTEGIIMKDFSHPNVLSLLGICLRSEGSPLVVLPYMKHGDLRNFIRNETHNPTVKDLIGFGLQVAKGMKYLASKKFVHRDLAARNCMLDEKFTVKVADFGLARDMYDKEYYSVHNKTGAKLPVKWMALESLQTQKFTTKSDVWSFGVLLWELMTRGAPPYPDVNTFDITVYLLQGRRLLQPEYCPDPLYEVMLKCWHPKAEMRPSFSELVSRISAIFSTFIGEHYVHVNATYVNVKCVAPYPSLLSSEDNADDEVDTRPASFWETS

Compound: C[C@@H](Oc1cc(-c2cnn(C3CCNCC3)c2)cnc1N)c1c(Cl)ccc(F)c1Cl [CRIZOTINIB]
- IC50 (MDA-MB-231): 10.8 µM
- IC50 [4]: 23 nM
- IC50 (MKN-45): 13 nM
- IC50 (SK-MEL-28): 11 µM
- IC50 (HCT-116): 14.8 µM
- IC50 (MCF7): 9.58 µM
- IC50 (NCI-H661): 11.5 µM
- IC50 (SNU-5): 16 nM
- inhibition in vivo at 50 mg/kg (NIH3T3): 82.4%
- IC50 (SK-OV-3): 12.8 µM
- IC50 (NCI-H441): 17.2 µM

Compound: CC(Sc1cc(-c2cnn(C3CCNCC3)c2)cnc1N)c1c(Cl)ccc(F)c1Cl (racemic)
- IC50 [5]: 16.4 nM

Compound: CC(NS(=O)(=O)c1cc(-c2cnn(C3CCNCC3)c2)cnc1N)c1c(Cl)ccc(F)c1Cl (configuration not stated)
- IC50 [6]: > 10 µM

More lines, now with the values ahead:

- inhibition [1]: inactive
- inhibition [2]: inactive
- inhibition [3]: Active
Compound: COc1cc2ncnc(Nc3ccc(F)c(Cl)c3)c2cc1OCCCN1CCOCC1

- IC50 [5]: 171 nM
Compound: C[C@H](Sc1cc(-c2cnn(C3CCNCC3)c2)cnc1N)c1c(Cl)ccc(F)c1Cl

Reference: ChEMBL document CHEMBL2440064, “Synthesis and biological evaluation of 2-amino-5-aryl-3-benzylthiopyridine scaffold based potent c-Met inhibitors” (Bioorg Med Chem, 2013)
